Experimental data: ChEMBL document CHEMBL4828730, “Gemfibrozil derivatives as activators of soluble guanylyl cyclase - A structure-activity study” (Eur J Med Chem, 2021)
Active and inactive are the calls of the source. The calls are words filed in the database; no cut-off is given here.

Assays:
[1] = target: T1, Soluble guanylate cyclase alpha1/beta1 complex (Homo sapiens) (UniProt Q02153+Q02108); experiment: (§1) Activation of full length human sGC alpha1/beta1 subunit containing heme in ferric state expressed in Sf9 insect cells using […] incubated for 15 mins by [32P]GTP assay
How it was run: (§2)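 Reaction started at 37°C with 1 mM GTP/[α-32P]GTP for 15 min, then stopped by zinc carbonate precipitation. Single-dose test at 100 μM relative to vehicle; concentration-response gives EC50 as mean ± SD.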

Thoracic aorta = experiment: Vasodilation activity in C57Bl6 mouse thoracic aorta assessed as inhibition of phenylephrine-induced contractions; assay type: functional, tissue-based; details: for minimal effective concentration: read-out: MEC
How it was run: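 Isolated mouse aortic rings on a wire myograph, equilibrated 80 min in carbogen-gassed Krebs-Henseleit pH 7.4. Rings were precontracted with 500 nM phenylephrine plus 100 nM 5-hydroxytryptamine to submaximal tension, then given cumulative compound doses while isometric tension was recorded. IC50 was derived by nonlinear regression.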

[2] = target: T2, Soluble guanylate cyclase alpha1/beta1 complex (Homo sapiens, UniProt Q02108+Q02153); experiment: as §1; how it was run: as §2
T2 sequence (Q02153 whole entry): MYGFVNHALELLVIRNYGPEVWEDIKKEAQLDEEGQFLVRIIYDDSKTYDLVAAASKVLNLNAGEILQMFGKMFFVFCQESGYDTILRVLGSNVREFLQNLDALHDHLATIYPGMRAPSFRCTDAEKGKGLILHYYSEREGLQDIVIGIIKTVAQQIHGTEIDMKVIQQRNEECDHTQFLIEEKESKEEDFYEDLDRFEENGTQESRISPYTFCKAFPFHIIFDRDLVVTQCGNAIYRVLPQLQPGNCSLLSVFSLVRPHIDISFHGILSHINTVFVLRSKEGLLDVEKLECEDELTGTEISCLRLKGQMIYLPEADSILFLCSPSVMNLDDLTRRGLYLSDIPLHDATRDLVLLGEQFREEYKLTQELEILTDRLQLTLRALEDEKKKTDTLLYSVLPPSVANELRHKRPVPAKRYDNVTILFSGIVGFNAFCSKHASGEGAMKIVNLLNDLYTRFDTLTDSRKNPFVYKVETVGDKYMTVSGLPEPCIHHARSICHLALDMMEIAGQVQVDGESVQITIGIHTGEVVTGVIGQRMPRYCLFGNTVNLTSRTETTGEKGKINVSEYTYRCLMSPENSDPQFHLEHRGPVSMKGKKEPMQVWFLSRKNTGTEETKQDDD
T2 sequence (Q02108 whole entry): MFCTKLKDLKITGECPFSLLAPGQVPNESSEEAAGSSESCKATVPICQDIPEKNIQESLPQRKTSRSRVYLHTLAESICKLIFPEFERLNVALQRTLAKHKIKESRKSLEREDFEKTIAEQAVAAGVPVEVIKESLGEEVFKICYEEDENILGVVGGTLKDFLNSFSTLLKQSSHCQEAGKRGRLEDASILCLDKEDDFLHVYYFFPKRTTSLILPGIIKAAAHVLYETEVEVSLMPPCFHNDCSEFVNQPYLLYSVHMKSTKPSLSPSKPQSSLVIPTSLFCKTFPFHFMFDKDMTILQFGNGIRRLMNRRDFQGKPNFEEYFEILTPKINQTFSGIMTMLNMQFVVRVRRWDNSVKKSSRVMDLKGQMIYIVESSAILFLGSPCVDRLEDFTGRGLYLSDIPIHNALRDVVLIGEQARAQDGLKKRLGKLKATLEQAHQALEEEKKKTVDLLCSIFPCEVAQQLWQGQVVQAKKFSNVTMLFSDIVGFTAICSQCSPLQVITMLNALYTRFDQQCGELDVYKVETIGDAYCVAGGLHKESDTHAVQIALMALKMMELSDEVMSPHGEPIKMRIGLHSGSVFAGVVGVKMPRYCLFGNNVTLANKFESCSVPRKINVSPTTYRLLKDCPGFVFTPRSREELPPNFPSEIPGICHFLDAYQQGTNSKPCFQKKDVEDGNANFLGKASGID

[3] = target: T1, Soluble guanylate cyclase alpha1/beta1 complex (Homo sapiens); experiment: Activation of full length human sGC alpha1/beta1 subunit containing heme in ferric state expressed in Sf9 insect cells using […] incubated for 15 mins at 100 uM incubated for 10 mins by [32P]GTP assay relative to control; details: filed as activator; how it was run: as §2

Row | Compound | Activity [1] | IC50 (Thoracic aorta) | minimal effective concentration (Thoracic aorta) | EC50 [2] | fold change (FC) [3]
1 | CCCCCC(=O)N(CCCC(C)(C)C(=O)O)c1cc(C)ccc1C | inactive | – | – | – | –
2 | Cc1ccc(C(C)C)c(OCCCC(C)(C)C(=O)O)c1 | – | 71 µM | 10 µM | 166 µM | 2.6
3 | CCNC(=O)C(C)(C)CCCOc1cc(C)ccc1C | inactive | – | – | – | –
4 | CCC(CCCOc1cc(C)ccc1C)C(=O)O (stereo not given) | inactive | – | – | – | –
5 | Cc1ccc(C)c(OCCCC(C)(C)C(=O)NCCNC(=O)C(C)(C)CCCOc2cc(C)ccc2C)c1 | inactive | – | – | – | –
6 | Cc1ccc(C)c(OCCCC(C)(C)C(=O)NCCCCCCNC(=O)C(C)(C)CCCOc2cc(C)ccc2C)c1 | inactive | – | – | – | –
7 | Cc1ccc(C)c(OCC(=O)O)c1 | inactive | – | – | – | –
8 | CCCCCCNC(=O)C(C)(C)CCCOc1cc(C)ccc1C | inactive | – | – | – | –
9 | O=C(O)CCCCCSc1ccccc1 | inactive | – | – | – | –
10 | CCCCCCC(CCCOc1cc(C)ccc1C)C(=O)O (stereo not given) | – | 45 µM | 10 µM | 128 µM | 4.1
11 | Cc1ccccc1OCCCC(C)(C)C(=O)O | inactive | – | – | – | –
12 | CC(=O)N(CCCC(C)(C)C(=O)O)c1cc(C)ccc1C | inactive | – | – | – | –
13 | O=C(O)CCCCCOc1ccccc1 | inactive | – | – | – | –
14 | Cc1ccc(C)c(NCCCC(C)(C)C(=O)O)c1 | – | 721 µM | 100 µM | 50 µM | 2.9
15 | CNC(=O)C(C)(C)CCCOc1cc(C)ccc1C | inactive | – | – | – | –
16 | Cc1ccc(C)c(N(CCCC(C)(C)C(=O)O)C(=O)CCCCC(=O)N(CCCC(C)(C)C(=O)O)c2cc(C)ccc2C)c1 | – | 261 µM | 10 µM | 119 µM | 2.2
17 | Cc1ccc(C)c(OCCCC(=O)O)c1 | inactive | – | – | – | –
18 | Cc1ccc(C)c(OCCCCCC(=O)O)c1 | – | > 1000 µM | 300 µM | 389 µM | 2.1
19 | CCCC(=O)N(CCCC(C)(C)C(=O)O)c1cc(C)ccc1C | inactive | – | – | – | –
20 | Cc1ccc(C)c(OCCCC(C)(C)C(=O)NCCCCNC(=O)C(C)(C)CCCOc2cc(C)ccc2C)c1 | inactive | – | – | – | –
21 | Cc1ccc(C)c(OCCCC(C)(C)C(=O)O)c1 [GEMFIBROZIL] | – | 310 µM | 30 µM | 624 µM | 4
22 | CCCCNC(=O)C(C)(C)CCCOc1cc(C)ccc1C | inactive | – | – | – | –
23 | Cc1ccc(C)c(OCCCCC(=O)O)c1 | – | 812 µM | 100 µM | 707 µM | 2.9
24 | Cc1ccc(C)c(OCCCC(C)(C)C(N)=O)c1 | inactive | – | – | – | –
